RGS4 block = inhibitors of human RGS4; B-score at 10 µM; HEK293 M3R/RGS4 inducible, Fluo-4 calcium flux; active compounds read high; triggered by carbachol at its EC20; P49798; actives 0.45% (n = 310,000);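 active = B-score, a plate-corrected calcium signal, over three deviations above library mean, with baseline fluorescence within five deviations of library mean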;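 also: RGS4 expression induced by doxycycline in cells with stable M3 receptor; B-score is computed from the integrated fluorescence ratio over baseline after carbachol; higher B-score means a larger calcium signal and so more RGS4 inhibition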
Target sequence (P49798 whole entry, looked up): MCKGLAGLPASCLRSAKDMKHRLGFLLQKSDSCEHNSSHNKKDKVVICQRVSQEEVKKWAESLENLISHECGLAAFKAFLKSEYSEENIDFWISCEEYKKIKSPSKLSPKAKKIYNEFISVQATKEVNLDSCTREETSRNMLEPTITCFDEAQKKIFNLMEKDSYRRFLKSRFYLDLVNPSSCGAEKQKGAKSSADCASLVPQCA
MrgX1 antagonist = antagonists of human MrgX1 receptor; AID 588676; B-score at 10 µM; actives 1.3% (n = 310,000); MRGX1-HEK293 calcium flux, Fluo-4, BAM8-22 antagonism; active compounds read low; Q96LB2;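 active = calcium-response B-score plate-corrected more than 3 library SD below zero, starting fluorescence within 5 deviations, no agonist response on first addition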;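 also: peak minus trough fluorescence over baseline after final BAM8-22 challenge near maximal dose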
Target sequence (Q96LB2 whole entry, looked up): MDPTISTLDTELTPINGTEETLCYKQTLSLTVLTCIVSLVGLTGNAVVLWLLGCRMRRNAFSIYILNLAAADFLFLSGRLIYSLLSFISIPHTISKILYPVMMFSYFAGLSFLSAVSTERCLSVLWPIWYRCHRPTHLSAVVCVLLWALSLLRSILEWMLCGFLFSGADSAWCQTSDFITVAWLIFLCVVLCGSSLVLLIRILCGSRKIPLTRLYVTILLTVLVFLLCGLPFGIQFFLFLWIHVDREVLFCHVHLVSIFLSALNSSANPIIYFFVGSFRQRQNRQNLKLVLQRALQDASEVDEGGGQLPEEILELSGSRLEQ
MrgX1 PAM = human MrgX1 positive allosteric modulation, primary screen | actives 0.63% (n = 310,000) | B-score at 10 µM | MrgX1-HEK293, Fluo-4 calcium flux, FDSS; active compounds read high;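 active = plate-corrected calcium response at least 3 library SD above typical, normal starting fluorescence, not activating the receptor alone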;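 also: compound read alongside a low EC10 to EC30 dose of BAM8-22 agonist; peak minus trough fluorescence over baseline measured at the second addition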
MrgX1 ag = activates human MrgX1 receptor signaling; Q96LB2; MrgX1-HEK293 cells, Fluo-4 calcium fluorescence, agonist mode; active compounds read high; B-score at 10 µM; actives 0.44% (n = 310,000); AID 588627;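 active = calcium response B-score plate-corrected fluorescence ratio at least 3 library SD, with starting fluorescence B-score inside 5 SD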
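System: HEK293 cells stably expressing human MrgX1 receptor; Dosing: test compound in the initial addition of three; Schedule: overnight plating, then 30 min 37 °C plus 30 min room-temperature dye loading; Detection: kinetic calcium dye fluorescence, Fluo-4 NW; Controls: per-plate positive and negative controls for Z′ factor.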
RGS4 pot = RGS4 potentiation or activation. AID 463111. B-score at 10 µM. actives 0.92% (n = 310,000). HEK293 M3R/inducible RGS4, carbachol calcium flux Fluo4; active compounds read low;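 active = B-score of the integrated calcium signal more than 4 SD below the library mean, with starting fluorescence not abnormally high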;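 also: negative B-score means reduced calcium response which marks RGS4 activation or potentiation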
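test system = M3R-expressing HEK293 line, RGS4 induced by doxycycline | probe or stimulus = carbachol at ECmax as muscarinic agonist stimulus | timing = dye loading 30 min 37 °C, buffer rest 30 min RT | signal = calcium dye Fluo4 fluorescence | evaluation = B score from integrated fluorescence ratio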
* marks the source's active call; other numbers are inactive results; i = inactive; · = no result given. An excerpt weighted towards active compounds, which were near 3.5% of everything screened.

SMILES	RGS4 block	MrgX1 antagonist	MrgX1 PAM	MrgX1 ag	RGS4 pot
O=C(NCc1cccnc1)/C(=C/c1ccco1)NC(=O)c1ccccc1	i	i	i	i	i
COc1cc(F)ccc1S(=O)(=O)N1CCN(C23CC4CC(CC(C4)C2)C3)CC1	i	i	i	i	i
O=[N+]([O-])c1ccc2nc(-c3ccc(Cl)cc3)[nH]c2c1	i	-5.8*	i	i	i
Nc1nc(Cl)cc(Nc2ccccc2Cl)n1	i	i	i	i	i
CCc1ccc(NC(=O)Cn2ncc3c4ccccc4n(C)c3c2=O)cc1	i	i	i	i	i
COC(=O)c1cc2occc2n1Cc1nc(-c2ccccc2Cl)oc1C	i	i	i	i	-7.5*
CCOc1ccc(N(CC(=O)NC2CCCCC2)C(=O)CCC(=O)Nc2nc(C)cs2)cc1	i	i	i	i	i
CC(C)N1C(=O)CCC1C(=O)N1CCN(c2ccc(F)cc2)CC1 (configuration not stated)	i	i	i	i	i
CCOC(=O)C(C)Oc1ccc(OCc2ccccc2)cc1 (configuration not stated)	i	i	i	i	i
Cc1cc(NC(=O)CSCC(=O)OC(C)C(=O)N(C)Cc2ccccc2)no1 (configuration not stated)	i	-7.4*	i	i	i
Cc1cccc(NC(=S)NNC(=O)c2ccc(Br)o2)c1	i	i	i	i	i
C/C(=N\NC(=O)c1cc(-c2cccc(OC(C)C)c2)nc2ccccc12)c1cccnc1	i	i	i	i	-9*
Cc1ccc(NC(=O)CC2=NC(=O)C(CC(=O)Nc3ccccc3C)S2)cc1 (configuration not stated)	i	i	i	i	i
COc1ccc(Cc2nnc(SCC(=O)N(C)CC(=O)Nc3ccc(C)cc3)o2)cc1	i	-4.6*	i	i	i
CCOC(=O)c1c(C)[nH]c(C(=O)N2CCCC(C(=O)c3ccccc3OC)C2)c1C (configuration not stated)	i	i	27*	i	i
CCSc1nc2ccccc2n1CCOc1ccccc1	i	i	i	i	i
Cc1cc(OCC(=O)NNC(=S)NC(=O)c2cccs2)ccc1Cl	i	i	8.4*	i	-7.8*
COc1ccc(C(=O)CSC#N)cc1OC	i	i	i	35*	i
CC/C(=C\c1oc2cc3ccccc3cc2[n+]1CC)Nc1ccccc1	i	i	i	27*	i
CN1CCN(CC(=O)Nc2cc(N(C)C)nc3ccccc23)CC1	i	i	i	i	i
Nc1cc(N)c(OCC(F)(F)F)cc1OCC(F)(F)F	6.7*	i	i	i	i
OC(COc1ccccc1Cl)CN1CCN(CC(O)COc2ccccc2Cl)CC1 (configuration not stated)	i	i	i	i	-7.7*
O=C(NC1CCCCC1)c1cc(-c2ccccc2O)on1	i	i	i	i	i
Cc1c(C(=O)Oc2cc(N)n(S(C)(=O)=O)n2)cccc1[N+](=O)[O-]	i	i	6.7*	i	i
CCOc1ccc(S(=O)(=O)NC(Cc2cnc[nH]2)C(=O)O)cc1 (configuration not stated)	i	-4.9*	i	i	i
SMILES	RGS4 block	MrgX1 antagonist	MrgX1 PAM	MrgX1 ag	RGS4 pot
COc1ccc(NC(=O)n2ncc3c(C)cccc32)cc1	i	i	i	i	i
COc1ccc(N/N=C(/C(C)=O)N2CCCc3ccccc32)cc1	i	i	i	i	-8*
Cc1ccnc(N2CCC(C(=O)Nc3ccc(Oc4ccccc4)cc3)CC2)n1	i	i	i	i	i
COc1ccc(OC(C)c2ccc(C#N)c(=O)[nH]2)cc1 (configuration not stated)	i	i	i	i	i
CCC(C)Sc1ccc([C@@H]2[C@H]3C(=O)N(CC)C(=O)[C@H]3[C@]3(C(=O)OC)CCCCN23)cc1 (some centres not stated)	·	i	i	i	·
COc1ccc(Nc2nnc(SC(C(=O)Nc3ccc(OC)c(Cl)c3)c3ccccc3)s2)cc1 (configuration not stated)	i	i	16*	i	i
CC1Sc2ccc(S(=O)(=O)N3CCC(C(=O)N(C)Cc4ccccc4)CC3)cc2NC1=O (configuration not stated)	i	i	i	i	i
CN1C(=O)C2(c3ccccc31)C1CCCC=C1C(C#N)=C(N)C2(C#N)C#N (configuration not stated)	·	i	6.7*	i	·
COc1cc(/C=C2/C(=N)N3C(=NC2=O)SN=C3S(=O)(=O)C(C)C)ccc1OS(=O)(=O)c1ccccc1	i	i	13*	i	i
CCOC(=O)c1cnc(SC)nc1Oc1cccc(NS(=O)(=O)c2ccccc2)c1	i	i	i	i	i
O=[N+]([O-])CC(c1ccccc1)c1c[nH]c2ccccc12 (configuration not stated)	i	i	i	i	i
CCNc1c(C(=O)O)ccc2c1C(=O)c1ccccc1C2=O	i	i	i	i	i
Cc1nc2ccc(C(=O)N3CCN(Cc4ccccc4)CC3)cc2[nH]1	i	i	i	i	i
Cc1sc2nc(SCC(=O)N3CCCC3)[nH]c(=O)c2c1C	i	i	i	i	i
CCCc1sc(N)nc1-c1ccc(Cl)cc1	i	i	i	i	-7.4*
COc1ccccc1-n1c2c(cc(C(=O)N3CCC(C)CC3)c1=O)C(=O)CC(C)(C)C2	i	i	8.6*	i	i
CCOC(=O)C1(CCc2ccccc2)CCN(Cc2ccc(C(=O)OC)cc2)CC1	i	i	i	i	i
COCCNC(=O)CS(=O)Cc1nc(-c2ccccc2C)oc1C (configuration not stated)	i	-5.3*	i	i	i
Clc1ccc(-c2csc(N/N=C/c3cccnc3)n2)c(Cl)c1	i	i	i	i	i
CCOC(=O)C1CCN(S(=O)(=O)c2ccc3c(c2)CC(=O)N3C)CC1	i	i	i	39*	i
COc1ccc(-n2ncc3c(N4CCN(Cc5ccccc5)CC4)ncnc32)cc1	i	i	i	i	-7.4*
CCOc1ccc(-c2cc(C(=O)Nc3ccc4c(c3)OCCO4)c3ccccc3n2)cc1	i	i	i	i	-7.6*
CC(C)c1ccc(-c2csc(NC(=O)c3cccs3)c2C(=O)O)cc1	i	-6.8*	19*	i	i

Compound activity deposited in PubChem BioAssay by Johns Hopkins Ion Channel Center.
